Source: PubChem (several laboratories)
This is a sample that favours compounds with a hit; in the whole collection about 5.6% have one here.
GRIN3A LBD mod: modulates the human NR3A ligand-binding domain; NR3A LBD differential scanning fluorimetry, Tm shift; 0% = protein alone, 100% = glycine-bound protein; hit rate 2.5% among 340,000; Tm shift relative to glycine control, % at 25 µM;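 active = melting temperature shift of at least 10% of the positive control shift, at one fixed dose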
aDG glyco up: increases alpha dystroglycan glycosylation | Pro5-aDG cells, alpha-DG glycosylation AlphaScreen (IIH6); 0% Pro5, 100% B10-LARGE cell signal | activation, % at 10 µM | hit rate 0.22% among 360,000 | AID 624168;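 active = activation of at least 8% versus controls, or a plate z-score of at least 8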;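 note: Pro5 are CHO cells carrying HIG-tagged alpha-DG that lacks glycosylation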
CHOP inh: blocks CHOP induction under ER stress; hit rate 3.8% among 220,000; CHO-K1 CHOP-promoter luciferase, tunicamycin-induced, 15-18 h; inhibition, % at 10 µM;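 active = compounds that reduced the stress-induced luciferase reporter signal by more than about 70% of percent inhibition, limit read from the data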;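 note: 0% = tunicamycin plus vehicle and 100% = wells without tunicamycin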
XBP1 UPR activ: adaptive UPR (XBP1) activation; CHO-XBP1 luciferase reporter, IRE1-XBP1 UPR activation, luminescence; percent of tunicamycin response, DMSO as zero; activation, % at 20 µM; hit rate 0.33% among 330,000; AID 463104;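 active = versus positive control, 20 µM dose yields 30% or more activation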;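 note: 100% = tunicamycin at 10 µg/mL and 0% = DMSO only wells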
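incubation = overnight seeding at 37 °C, 6 h compound treatment at 37 °C | assay system = CHO-XBP1 cells stably carrying IRE1-XBP1-driven luciferase reporter | input = 1000 cells per well | detection = luciferase luminescence | dosing = single point, 20 µM final compound, 1% DMSO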
MPTP inh: inhibitors of mitochondrial permeability transition pore | isolated mouse mitochondria, Ca2+ swelling absorbance, 30 min | inhibition, % at 10 µM | hit rate 1.4% among 360,000;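 active = inhibition of 50% or more, scaled per plate between neutral and stimulator controls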;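 note: 0% = DMSO wells given calcium and 100% = 1 mM EGTA wells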
UPR CHOP act: activators of apoptotic arm of unfolded protein response (CHOP) | CHO-CHOP luciferase reporter, UPR activation, luminescence; percent of tunicamycin response over DMSO baseline | activation, % at 10 µM | hit rate 0.34% among 330,000;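 active = at 10 µM dose, activation of 40% or more, normalized to positive control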;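 note: 100% = tunicamycin at 10 µg/mL and 0% = DMSO alone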
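System: CHO CHOP reporter cells. Amount: 500 cells per well. Buffer or medium: F12 medium, 10% FBS. Compound dosing: one dose, 10 µM in 0.5% DMSO. Incubation: 6 h compound exposure at 37 °C after overnight seeding. Technique: Steady-Glo luciferase luminescence. Benchmarks: tunicamycin and DMSO controls.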
* marks the source's active call; other numbers are inactive results; / = no result given.

SMILES	GRIN3A LBD mod	aDG glyco up	CHOP inh	XBP1 UPR activ	MPTP inh	UPR CHOP act
O=C(NCc1nc2ccccc2[nH]1)c1cccs1	-2	0	12	0	-1	1
COc1ccc(N2C(=O)C(CC(=O)Nc3ccc(Cl)cc3)N(NC(=O)c3cccc(F)c3)C2=S)cc1 (centres undefined)	16*	0	24	-1	45	2
CCOC(=O)C1CCN(C(=O)c2c(C)oc3c2C(=O)c2ccccc2C3=O)CC1	-1	4.3*	-32	0	-2	-1
Cc1c(C(=O)N/N=C/c2cccc(O)c2)nnn1-c1nonc1N	12*	0	/	-1	-3	3
Cc1ccc2nc(SCC(=O)Nc3ccc(C)c([N+](=O)[O-])c3)[nH]c2c1	-18	0	59	-1	6	1
CCCCOc1ccc2c(c1)C(=O)c1cc(O)ccc1-2	34*	0	36	2	4	7
CCOC(=O)c1c(-c2ccccc2)csc1NC(=O)CCN1C(=O)c2ccccc2C1=O	0	0	37	0	1	-1
O=C(Nc1ccc(OCc2ccccc2)cc1)c1cccs1	25*	0	/	-2	1	2
O=S(=O)(NCC(c1cccs1)N1CCc2ccccc2C1)c1ccccc1 (centres undefined)	14*	0	/	-1	1	1
COCc1cc(/C=N\NC(=O)Cc2ccc(Cl)cc2)ccc1OC	-3	0	21	1	0	2
COc1ccc(C(CNC(=O)Cc2cccs2)N(C)C)cc1 (centres undefined)	0	0	/	-1	-2	3
Cc1nnc(SCc2cccc3ccccc23)s1	-2	0	4	3	-2	5
CN(C(=O)c1cccc(NC(=O)Cc2ccc(NC(=O)C3CCN(C(=O)C4CCC4)CC3)cc2)c1)C1CCC1	1	0	/	/	4	/
CC(C)Cn1c(CN2C(=O)c3ccccc3C2=O)nc2ccccc2c1=O	20*	0	25	5	3	1
Nc1c(C(=O)NCc2ccccc2)c2nc3ccccc3nc2n1-c1ccc2c(c1)OCO2	0	0	79*	8	1	4
CC(=O)Nc1ccc(NC(=O)CSc2nnc(NC(=O)c3cccc(F)c3)s2)cc1	31*	0	/	2	1	2
CCc1ccc(NC(=O)CCc2nnc3ccc(N4CCC5(CC4)OCCO5)nn23)cc1	11*	0	/	-3	-1	3
CCN1CCN(C(=O)c2ccccc2N(Cc2ccccc2)S(=O)(=O)c2ccc(OC)cc2)CC1	-1	0	-11	-1	0	2
O=[N+]([O-])c1ccc2nc(NS(=O)(=O)c3ccc(Cl)cc3)sc2c1	18*	0	/	-3	7	-2
Cc1nn(Cc2ccc(Cl)cc2)c(=O)n1N(C)c1ncc(C(F)(F)F)cc1Cl	1	0	81*	0	-1	1
CC(=O)Nc1ccc(Nc2cc(C)nc3c(-c4ccccc4)cnn23)cc1	33*	0	21	/	2	/
CC(Oc1ccc(Br)cc1)C(=O)NCCCN1CCCC1=O (centres undefined)	-1	0	/	-2	0	0
COc1ccc(N2CCN(S(=O)(=O)CCNC(=O)COc3ccccc3C)CC2)cc1	-1	0	/	-2	-1	0
CCOc1ccc(CCNC(=O)C2CCCN(c3nnc(-n4cccc4)s3)C2)cc1OCC (centres undefined)	39*	0	60	-5	-2	0
O=C(/C=C/c1ccccc1)Nc1ccc(NC(=O)c2cccs2)cc1	29*	0	53	1	0	2
CCCN1CCN(C(=O)c2ccc3[nH]c(C)c(C)c3c2)CC1	/	0	/	/	1	/
